Source: ChEMBL document CHEMBL1146345, “Synthesis and evaluation of novel 1-(1H-1,2,4-triazol-1-yl)-2-(2,4-difluorophenyl)-3-[(4-substitutedphenyl)-piperazin-1-yl]-propan-2-ols as antifungal agents” (2007)
≈ marks a conversion by molar mass, not a printed value.

What was measured:
Type in all cases: functional
Candida albicans = experiment: Antifungal activity against Candida albicans after 24 hrs by microbroth dilution method
Summary of the method: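 Broth microdilution following NCCLS methods, with drug dilutions in growth medium. Inoculated plates were incubated at 35 C and read at 24 h. MIC80 is the first well showing roughly 80% less growth than the drug-free well. Fluconazole and itraconazole served as positive controls.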

Candida parapsilosis = experiment: Antifungal activity against Candida parapsilosis ATCC 22019 by micro-broth dilution method; conditions: Lodderomyces parapsilosis
Summary of the method: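 Candida parapsilosis ATCC22019 was the quality-control strain tested in every assay. Microbroth dilution followed NCCLS methods, with incubation at 35 C in growth medium. MIC80 is the first well with about 80% growth reduction relative to the drug-free control. Fluconazole and itraconazole were the positive controls.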

Cryptococcus neoformans = experiment: Antifungal activity against Cryptococcus neoformans after 72 hrs by micro-broth dilution method
Summary of the method: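 Cryptococcus neoformans was tested by NCCLS broth microdilution, with drug diluted in growth medium and incubation at 35 C. MIC was read at 72 h as MIC80, the first well with about 80% growth reduction compared with the drug-free well. Fluconazole and itraconazole were the positive controls.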

Candida tropicalis = experiment: Antifungal activity against Candida tropicalis by micro-broth dilution method
Summary of the method: (§1)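 NCCLS microbroth dilution: drugs diluted in growth medium, inoculated, then incubated at 35 C. The endpoint was MIC80, the first well with approximately 80% less growth than the drug-free well. Fluconazole and itraconazole were run as positive controls.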

Pichia kudriavzevii = experiment: Antifungal activity against Candida krusei ATCC 6258 by micro-broth dilution method; summary of the method: as §1
Nakaseomyces glabratus = experiment: Antifungal activity against Torulopsis glabrata by micro-broth dilution method; summary of the method: as §1

Row | Compound | MIC80 (Candida albicans) | MIC80 (Candida parapsilosis) | MIC80 (Cryptococcus neoformans) | MIC80 (Candida tropicalis) | MIC80 (Pichia kudriavzevii) | MIC80 (Nakaseomyces glabratus)
1 | O=[N+]([O-])c1ccc(/C=N/c2ccc(N3CCN(CC(O)(Cn4cncn4)c4ccc(F)cc4F)CC3)cc2)cc1 (stereo not drawn) | > 64 µg/mL | 4 µg/mL (≈ 7.31 µM) | > 64 µg/mL | > 64 µg/mL | 4 µg/mL (≈ 7.31 µM) | 8 µg/mL (≈ 14.6 µM)
2 | O=[N+]([O-])c1cccc(/C=N/c2ccc(N3CCN(CC(O)(Cn4cncn4)c4ccc(F)cc4F)CC3)cc2)c1 (stereo not drawn) | 64 µg/mL (≈ 117 µM) | 4 µg/mL (≈ 7.31 µM) | 16 µg/mL (≈ 29.2 µM) | > 64 µg/mL | 8 µg/mL (≈ 14.6 µM) | 4 µg/mL (≈ 7.31 µM)
3 | OC(CN1CCN(c2ccc(/N=C/c3ccc(Cl)c(Cl)c3)cc2)CC1)(Cn1cncn1)c1ccc(F)cc1F (stereo not drawn) | 1 µg/mL (≈ 1.75 µM) | 8 µg/mL (≈ 14 µM) | > 64 µg/mL | > 64 µg/mL | 16 µg/mL (≈ 28 µM) | > 64 µg/mL
4 | Cc1ccc(/C=N/c2ccc(N3CCN(CC(O)(Cn4cncn4)c4ccc(F)cc4F)CC3)cc2)cc1 (stereo not drawn) | 1 µg/mL (≈ 1.94 µM) | 2 µg/mL (≈ 3.87 µM) | > 64 µg/mL | > 64 µg/mL | 4 µg/mL (≈ 7.74 µM) | 16 µg/mL (≈ 31 µM)
5 | Oc1ccc(/C=N/c2ccc(N3CCN(CC(O)(Cn4cncn4)c4ccc(F)cc4F)CC3)cc2)cc1 (stereo not drawn) | 32 µg/mL (≈ 61.7 µM) | 1 µg/mL (≈ 1.93 µM) | 4 µg/mL (≈ 7.71 µM) | > 64 µg/mL | 4 µg/mL (≈ 7.71 µM) | 8 µg/mL (≈ 15.4 µM)
6 | COc1cccc(/C=N/c2ccc(N3CCN(CC(O)(Cn4cncn4)c4ccc(F)cc4F)CC3)cc2)c1O (stereo not drawn) | > 64 µg/mL | 4 µg/mL (≈ 7.29 µM) | 64 µg/mL (≈ 117 µM) | > 64 µg/mL | 16 µg/mL (≈ 29.2 µM) | 16 µg/mL (≈ 29.2 µM)
7 | OC(CN1CCN(c2ccc(/N=C/c3ccc(Cl)cc3)cc2)CC1)(Cn1cncn1)c1ccc(F)cc1F (stereo not drawn) | 0.5 µg/mL (≈ 0.931 µM) | 1 µg/mL (≈ 1.86 µM) | 32 µg/mL (≈ 59.6 µM) | > 64 µg/mL | 4 µg/mL (≈ 7.45 µM) | > 64 µg/mL
8 | OC(CN1CCN(c2ccc(/N=C/c3ccc(Br)cc3)cc2)CC1)(Cn1cncn1)c1ccc(F)cc1F (stereo not drawn) | 64 µg/mL (≈ 110 µM) | 2 µg/mL (≈ 3.44 µM) | 32 µg/mL (≈ 55 µM) | > 64 µg/mL | 8 µg/mL (≈ 13.8 µM) | > 64 µg/mL
9 | OC(CN1CCN(c2ccc(/N=C/c3ccc4c(c3)OCO4)cc2)CC1)(Cn1cncn1)c1ccc(F)cc1F (stereo not drawn) | 16 µg/mL (≈ 29.3 µM) | 2 µg/mL (≈ 3.66 µM) | 32 µg/mL (≈ 58.5 µM) | > 64 µg/mL | 4 µg/mL (≈ 7.32 µM) | 16 µg/mL (≈ 29.3 µM)
10 | OC(CN1CCN(c2ccc(/N=C/c3ccc(F)cc3)cc2F)CC1)(Cn1cncn1)c1ccc(F)cc1F (stereo not drawn) | 4 µg/mL (≈ 7.43 µM) | 32 µg/mL (≈ 59.4 µM) | 8 µg/mL (≈ 14.9 µM) | > 64 µg/mL | 8 µg/mL (≈ 14.9 µM) | 8 µg/mL (≈ 14.9 µM)
11 | OC(CN1CCN(c2ccc(/N=C/c3ccc(Cl)cc3)cc2F)CC1)(Cn1cncn1)c1ccc(F)cc1F (stereo not drawn) | 16 µg/mL (≈ 28.8 µM) | 16 µg/mL (≈ 28.8 µM) | 32 µg/mL (≈ 57.7 µM) | > 64 µg/mL | 16 µg/mL (≈ 28.8 µM) | 32 µg/mL (≈ 57.7 µM)
12 | OC(CN1CCN(c2ccc(/N=C/c3ccc(Br)cc3)cc2F)CC1)(Cn1cncn1)c1ccc(F)cc1F (stereo not drawn) | 32 µg/mL (≈ 53.4 µM) | 8 µg/mL (≈ 13.3 µM) | 32 µg/mL (≈ 53.4 µM) | > 64 µg/mL | 8 µg/mL (≈ 13.3 µM) | 16 µg/mL (≈ 26.7 µM)
13 | Cc1ccc(/C=N/c2ccc(N3CCN(CC(O)(Cn4cncn4)c4ccc(F)cc4F)CC3)c(F)c2)cc1 (stereo not drawn) | 16 µg/mL (≈ 29.9 µM) | 32 µg/mL (≈ 59.9 µM) | 8 µg/mL (≈ 15 µM) | > 64 µg/mL | 16 µg/mL (≈ 29.9 µM) | 16 µg/mL (≈ 29.9 µM)
14 | OC(CN1CCN(c2ccc(/N=C/c3ccc(OCc4cccc(Cl)c4)cc3)cc2)CC1)(Cn1cncn1)c1ccc(F)cc1F (stereo not drawn) | > 64 µg/mL | 16 µg/mL (≈ 24.9 µM) | 64 µg/mL (≈ 99.5 µM) | > 64 µg/mL | 32 µg/mL (≈ 49.8 µM) | 2 µg/mL (≈ 3.11 µM)
15 | OC(CN1CCN(c2ccc(/N=C/c3ccc(OCc4ccccc4)cc3)cc2)CC1)(Cn1cncn1)c1ccc(F)cc1F (stereo not drawn) | 64 µg/mL (≈ 105 µM) | > 64 µg/mL | 16 µg/mL (≈ 26.3 µM) | > 64 µg/mL | 8 µg/mL (≈ 13.1 µM) | 32 µg/mL (≈ 52.6 µM)
16 | OC(CN1CCN(c2ccc(/N=C/c3ccc(Cl)cc3Cl)cc2)CC1)(Cn1cncn1)c1ccc(F)cc1F (stereo not drawn) | > 64 µg/mL | 8 µg/mL (≈ 14 µM) | 64 µg/mL (≈ 112 µM) | > 64 µg/mL | 8 µg/mL (≈ 14 µM) | 8 µg/mL (≈ 14 µM)
17 | OC(CN1CCN(c2ccc(/N=C/c3ccc(F)cc3)cc2)CC1)(Cn1cncn1)c1ccc(F)cc1F (stereo not drawn) | 64 µg/mL (≈ 123 µM) | 2 µg/mL (≈ 3.84 µM) | 4 µg/mL (≈ 7.68 µM) | > 64 µg/mL | 16 µg/mL (≈ 30.7 µM) | > 64 µg/mL
18 | OC(Cn1cncn1)(Cn1cncn1)c1ccc(F)cc1F [FLUCONAZOLE] | 1 µg/mL (≈ 3.27 µM) | 4 µg/mL (≈ 13.1 µM) | 32 µg/mL (≈ 104 µM) | 64 µg/mL (≈ 209 µM) | 8 µg/mL (≈ 26.1 µM) | 8 µg/mL (≈ 26.1 µM)
